In ChEMBL document CHEMBL1123569 (J Med Chem, 1987):
pIC50: −log10 of the molar value. *1 amine or outer side, *2 acyl side, *3 side chain or, on linkers, in order; H or OH if unused. Where a SMILES comes first, the peptide text is derived from it. [ ]: non-standard residue; d: D form. The star is where a group is joined. ξ: configuration not given here. Met(O2) = CS(=O)(=O)CC[C@H](N)C(=O)O; Sta = CC(C)C[C@H](N)[C@@H](O)CC(=O)O; X1 = O=C(C(N[*:1])c1cccs1)[*:2]; ξGly(cPent) = NC(C(=O)O)C1CCCC1; Cha = N[C@@H](CC1CCCCC1)C(=O)O; Isovaleryl = CC(C)CC(=O)*; ξChg = NC(C(=O)O)C1CCCCC1; ξPhg = NC(C(=O)O)c1ccccc1; Nle = CCCC[C@H](N)C(=O)O; Boc = CC(C)(C)OC(=O)*; Bn = c1ccc(C*)cc1; X2 = c1cncc(C*)c1

biological target: T1, Renin (Homo sapiens, UniProt P00797); test: Inhibition of human plasma renin; type: cell-free
T1 sequence (P00797 whole entry): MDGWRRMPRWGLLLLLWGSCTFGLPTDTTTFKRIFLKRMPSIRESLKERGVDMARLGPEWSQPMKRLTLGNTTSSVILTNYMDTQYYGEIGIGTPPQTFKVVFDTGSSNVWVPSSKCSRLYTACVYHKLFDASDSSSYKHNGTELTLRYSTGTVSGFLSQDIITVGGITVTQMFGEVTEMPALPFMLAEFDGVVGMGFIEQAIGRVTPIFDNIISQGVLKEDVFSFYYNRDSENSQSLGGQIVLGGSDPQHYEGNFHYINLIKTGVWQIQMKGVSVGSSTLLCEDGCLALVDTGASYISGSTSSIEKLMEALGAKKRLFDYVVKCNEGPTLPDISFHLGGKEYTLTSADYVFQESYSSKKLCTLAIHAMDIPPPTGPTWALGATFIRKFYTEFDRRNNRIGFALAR
In short: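 Enriched human plasma renin preparation, substrate its own endogenous angiotensinogen (about 2×10^-6 M). Inhibitor added over a range of increasing concentrations. Angiotensin I released was quantified by RIA. With substrate held constant across the series, IC50 is treated as linearly proportional to Ki.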

Row | SMILES | pIC50
1 | COC(=O)C[C@H](O)[C@H](CC(C)C)NC(=O)[C@H](C)NC(=O)C[C@H](O)[C@H](CC(C)C)NC(=O)[C@H](CCS(C)(=O)=O)NC(=O)[C@H](Cc1ccccc1)NC(=O)OC(C)(C)C (Boc-F[Met(O2)][Sta]A[Sta]-OMe) | 5.00
2 | COC(=O)C[C@H](O)[C@H](CC(C)C)NC(=O)[C@H](C)NC(=O)C[C@H](O)[C@H](CC(C)C)NC(=O)C(NC(=O)[C@H](Cc1ccccc1)NC(=O)OC(C)(C)C)C1CCCCC1 (some centres undefined) (Boc-F[ξChg][Sta]A[Sta]-OMe) | 6.82
3 | COC(=O)C[C@H](O)[C@H](CC(C)C)NC(=O)[C@H](C)NC(=O)C[C@H](O)[C@H](CC(C)C)NC(=O)[C@H](CCSC)NC(=O)[C@H](Cc1ccccc1)NC(=O)OC(C)(C)C (Boc-FM[Sta]A[Sta]-OMe) | 6.50
4 | COC(=O)C[C@H](O)[C@H](CC(C)C)NC(=O)[C@H](C)NC(=O)C[C@H](O)[C@H](CC(C)C)NC(=O)[C@H](CO)NC(=O)[C@H](Cc1ccccc1)NC(=O)OC(C)(C)C (Boc-FS[Sta]A[Sta]-OMe) | 6.36
5 | CCCC[C@H](NC(=O)[C@H](Cc1ccccc1)NC(=O)OC(C)(C)C)C(=O)N[C@@H](CC(C)C)[C@@H](O)CC(=O)N[C@@H](C)C(=O)N[C@@H](CC(C)C)[C@@H](O)CC(=O)OC (Boc-F[Nle][Sta]A[Sta]-OMe) | 6.92
6 | COC(=O)C[C@H](O)[C@H](CC(C)C)NC(=O)[C@H](C)NC(=O)C[C@H](O)[C@H](CC(C)C)NC(=O)[C@H](CCC(N)=O)NC(=O)[C@H](Cc1ccccc1)NC(=O)OC(C)(C)C (Boc-FQ[Sta]A[Sta]-OMe) | 6.50
7 | COC(=O)C[C@H](O)[C@H](CC(C)C)NC(=O)[C@H](C)NC(=O)C[C@H](O)[C@H](CC(C)C)NC(=O)C(NC(=O)[C@H](Cc1ccccc1)NC(=O)OC(C)(C)C)C1CCCC1 (some centres undefined) (Boc-F[ξGly(cPent)][Sta]A[Sta]-OMe) | 7.43
8 | COC(=O)C[C@H](O)[C@H](CC(C)C)NC(=O)[C@H](C)NC(=O)C[C@H](O)[C@H](CC(C)C)NC(=O)[C@H](CC(N)=O)NC(=O)[C@H](Cc1ccccc1)NC(=O)OC(C)(C)C (Boc-FN[Sta]A[Sta]-OMe) | 5.92
9 | COC(=O)C[C@H](O)[C@H](CC(C)C)NC(=O)[C@H](C)NC(=O)C[C@H](O)[C@H](CC(C)C)NC(=O)C(NC(=O)[C@H](Cc1ccccc1)NC(=O)OC(C)(C)C)c1cccs1 (some centres undefined) (Boc-F[X1][Sta]A[Sta]-OMe) | 6.60
10 | CCOC[C@H](NC(=O)[C@H](Cc1ccccc1)NC(=O)OC(C)(C)C)C(=O)N[C@@H](CC(C)C)[C@@H](O)CC(=O)N[C@@H](C)C(=O)N[C@@H](CC(C)C)[C@@H](O)CC(=O)OC (Boc-FS(Et)[Sta]A[Sta]-OMe) | 6.95
11 | CCCC[C@H](NC(=O)[C@H](Cc1ccccc1)NC(=O)OC(C)(C)C)C(=O)N[C@@H](CC(C)C)[C@@H](O)CC(=O)N[C@@H](C)C(=O)N[C@@H](CC(C)C)[C@@H](O)CC(=O)O (Boc-F[Nle][Sta]A[Sta]-OH) | 7.52
12 | COC(=O)C[C@H](O)[C@H](CC(C)C)NC(=O)[C@H](C)NC(=O)C[C@H](O)[C@H](CC(C)C)NC(=O)[C@H](CC1CCCCC1)NC(=O)[C@H](Cc1ccccc1)NC(=O)OC(C)(C)C (Boc-F[Cha][Sta]A[Sta]-OMe) | 6.31

Continued, values first:

Row | pIC50 | SMILES
13 | 6.50 | COC(=O)C[C@H](O)[C@H](CC(C)C)NC(=O)[C@H](C)NC(=O)C[C@H](O)[C@H](CC(C)C)NC(=O)[C@H](COCc1cccnc1)NC(=O)[C@H](Cc1ccccc1)NC(=O)OC(C)(C)C (Boc-FS(X2)[Sta]A[Sta]-OMe)
14 | 7.03 | COC(=O)C[C@H](O)[C@H](CC(C)C)NC(=O)[C@H](C)NC(=O)C[C@H](O)[C@H](CC(C)C)NC(=O)C(NC(=O)[C@H](Cc1ccccc1)NC(=O)OC(C)(C)C)c1ccccc1 (some centres undefined) (Boc-F[ξPhg][Sta]A[Sta]-OMe)
15 | 6.92 | COC(=O)C[C@H](O)[C@H](CC(C)C)NC(=O)[C@H](C)NC(=O)C[C@H](O)[C@H](CC(C)C)NC(=O)[C@H](Cc1c[nH]c2ccccc12)NC(=O)[C@H](Cc1ccccc1)NC(=O)OC(C)(C)C (Boc-FW[Sta]A[Sta]-OMe)
16 | 5.85 | COC(=O)C[C@H](O)[C@H](CC(C)C)NC(=O)[C@H](C)NC(=O)C[C@H](O)[C@H](CC(C)C)NC(=O)[C@H](Cc1ccccc1)NC(=O)[C@H](Cc1ccccc1)NC(C)=O (Ac-FF[Sta]A[Sta]-OMe)
17 | 5.85 | COC(=O)C[C@H](O)[C@H](CC(C)C)NC(=O)[C@H](C)NC(=O)C[C@H](O)[C@H](CC(C)C)NC(=O)[C@H](Cc1ccc(OCc2ccccc2)cc1)NC(=O)[C@H](Cc1ccccc1)NC(=O)OC(C)(C)C (Boc-FY(Bn)[Sta]A[Sta]-OMe)
18 | 6.50 | COC(=O)C[C@H](O)[C@H](CC(C)C)NC(=O)[C@H](C)NC(=O)C[C@H](O)[C@H](CC(C)C)NC(=O)[C@H](Cc1ccccc1)NC(=O)[C@H](Cc1ccccc1)NC(=O)CC(C)C (Isovaleryl-FF[Sta]A[Sta]-OMe)
19 | 6.76 | COC(=O)C[C@H](O)[C@H](CC(C)C)NC(=O)[C@H](C)NC(=O)C[C@H](O)[C@H](CC(C)C)NC(=O)[C@H](COCc1ccccc1)NC(=O)[C@H](Cc1ccccc1)NC(=O)OC(C)(C)C (Boc-FS(Bn)[Sta]A[Sta]-OMe)
